{"data": "Assay results gathered from unrelated publications", "CHRM2": "Muscarinic acetylcholine receptor M2 (CHRM2, Homo sapiens, UniProt P08172)", "PNLIP": "Pancreatic triacylglycerol lipase (PNLIP, Sus scrofa, UniProt P00591)", "TMPRSS13": "TMPRSS13 (Homo sapiens, UniProt Q9BYE2)", "note": "Protocols differ between the studies behind these lines."}
{"SMILES": "OB1OCc2cc(F)ccc21", "target": "Carbapenem-hydrolyzing beta-lactamase KPC (KPC-2, Klebsiella pneumoniae, UniProt Q9F663)", "effect on": "enzyme activity", "mode": "inhibitor", "quantity": "IC50", "value": "1100 nM"}
{"SMILES": "COc1cc2c(cc1OC)CN(CCc1ccc(NC(=O)c3cccc4c(=O)c5cccc(OC)c5[nH]c34)cc1)CC2", "target": "CHRM2", "effect on": "cell-free assay", "quantity": "Ki", "value": "466 nM"}
{"SMILES": "C[C@H](CCCOS(=O)(=O)O)[C@H]1CC[C@H]2[C@@H]3CC[C@H]4C[C@@H](O)CC[C@]4(C)[C@H]3CC[C@]12C", "target": "CHRM2", "effect on": "cAMP", "mode": "antagonist", "quantity": "IC50", "value": "9050 nM"}
{"SMILES": "[2H]c1c([2H])c([C@]2([2H])CCCN2C(=O)C(C)(C)Oc2ccc3cn[nH]c3c2)c([2H])c([2H])c1C([2H])([2H])[2H]", "target": "Receptor-interacting serine/threonine-protein kinase 1 (RIPK1, Homo sapiens, UniProt Q13546)", "effect on": "enzyme activity", "mode": "inhibitor", "quantity": "IC50", "value": "1.8 nM"}
{"SMILES": "C=CCc1ccc(O)c(-c2cc(CC=C)ccc2O)c1", "target": "PNLIP", "effect on": "enzyme activity", "mode": "inhibitor", "method": "fluorescence", "quantity": "IC50", "value": "3240 nM"}
{"SMILES": "CS(=O)(=O)N[C@@H](CCC(N)=O)C(=O)N[C@@H](Cc1ccccc1)C(=O)N[C@@H](CCCNC(=N)N)C(=O)c1nccs1", "target": "TMPRSS13", "effect on": "cell-free assay", "quantity": "Ki", "value": "355 nM"}
{"SMILES": "O=C1Nc2ccc3ncsc3c2/C1=C/c1cnc[nH]1", "target": "Serine/threonine-protein kinase Nek7 (NEK7, Homo sapiens, UniProt Q8TDX7)", "effect on": "enzyme activity", "mode": "inhibitor", "quantity": "IC50", "value": "11900 nM"}
{"SMILES": "COc1c2c(cc3c1-c1c(cc4c(c1OC)OCO4)C[C@H](C)[C@H](C)C3)OCO2", "target": "PNLIP", "effect on": "enzyme activity", "mode": "inhibitor", "method": "fluorescence", "quantity": "IC50", "value": "8650 nM"}
{"SMILES": "C[C@H](NC(=O)[C@H](CCC(N)=O)NC(=O)CCCCNC(=N)N)C(=O)N[C@@H](CCCNC(=N)N)C(=O)c1nc2ccccc2s1", "target": "TMPRSS13", "effect on": "cell-free assay", "quantity": "Ki", "value": "33 nM"}
